{"data": "Assay results collected from several papers", "target": "Rhodopsin kinase GRK7 (GRK7, Homo sapiens, UniProt Q8WTQ7)", "One construct used (Q8WTQ7 1-553)": "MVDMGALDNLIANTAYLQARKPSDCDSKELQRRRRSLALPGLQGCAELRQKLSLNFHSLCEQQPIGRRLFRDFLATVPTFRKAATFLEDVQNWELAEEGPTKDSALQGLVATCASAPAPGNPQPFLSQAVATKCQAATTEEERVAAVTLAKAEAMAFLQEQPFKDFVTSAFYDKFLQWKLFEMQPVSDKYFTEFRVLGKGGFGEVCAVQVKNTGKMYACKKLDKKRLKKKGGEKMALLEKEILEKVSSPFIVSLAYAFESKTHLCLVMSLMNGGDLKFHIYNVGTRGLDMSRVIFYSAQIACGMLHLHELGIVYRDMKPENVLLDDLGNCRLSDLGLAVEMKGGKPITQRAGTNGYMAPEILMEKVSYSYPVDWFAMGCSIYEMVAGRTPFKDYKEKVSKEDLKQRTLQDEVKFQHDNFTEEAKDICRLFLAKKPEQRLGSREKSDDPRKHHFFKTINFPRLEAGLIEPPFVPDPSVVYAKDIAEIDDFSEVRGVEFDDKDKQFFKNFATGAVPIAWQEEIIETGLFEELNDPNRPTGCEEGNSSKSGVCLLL", "note": "Each line is one published result; the experiments were not run side by side."}
{"Compound": "C[C@@H]1CCN(c2nccc(-c3cnn4ncccc34)n2)C1", "test": "binding", "setting": "1 µM", "endpoint": "remaining binding", "value": "82%"}
{"Compound": "CCC(=O)N[C@H]1CC[C@@H](C(=O)N(C)c2ccc(-c3nc4ccccc4o3)cc2)C1", "test": "cell-free assay, competition with immobilised ligand", "setting": "1 µM", "endpoint": "remaining binding", "value": "82%"}
{"Compound": "C#Cc1cccc(Nc2ncnc3cc(OCCOC)c(OCCOC)cc23)c1", "test": "cell-free assay", "setting": "0.5 µM", "endpoint": "remaining signal", "value": "98.3%"}
{"Compound": "O=C(Nc1cnn(-c2csc(C(=O)NC3COC3)c2)c1)Nc1ccccc1Cl", "test": "enzyme activity, inhibitor", "setting": "5 µM", "endpoint": "remaining activity", "value": "96.4%"}
{"Compound": "COc1cc2ncnc(Nc3ccc(Oc4ccccc4)cc3C)c2cc1OC", "test": "enzyme activity, inhibitor", "setting": "1 µM", "endpoint": "inhibition", "value": "-3%"}
{"Compound": "Cc1cc(NC(=O)c2cccc3cc(-c4cccc5[nH]nc(N)c45)ccc23)ccc1F", "test": "enzyme activity, inhibitor", "setting": "0.1 µM", "endpoint": "activity vs control", "value": "114%"}
{"Compound": "N#CCCc1ccc2c(c1)-c1[nH]c3ccc([N+](=O)[O-])cc3c1CC(=O)N2", "test": "cell-free assay", "setting": "0.5 µM", "endpoint": "remaining signal", "value": "97.7%"}
{"Compound": "Cc1ccc(C(=O)NCc2ccsc2)cc1C#Cc1cn(C(C)C)c2ncnc(N)c12", "test": "enzyme activity, inhibitor", "setting": "1 µM", "endpoint": "activity vs control", "value": "100%"}
{"Compound": "CCN(CC)c1ccc(C2=NNC(=O)CC2C)cc1[N+](=O)[O-] (stereo not drawn)", "test": "enzyme activity, inhibitor", "setting": "10 µM", "endpoint": "remaining activity", "value": "100%"}
{"Compound": "CO[C@@H](C)c1c(Nc2ccc([C@H](N(C)C(=O)C3CCS(=O)(=O)CC3)C(F)(F)F)cc2)cnc2cc(Cl)nn12", "test": "cell-free assay, competition with immobilised ligand", "setting": "1 µM", "endpoint": "remaining binding", "value": "100%"}
{"Compound": "COc1cc2c(N3CCN(C(=O)Nc4ccc(OC(C)C)cc4)CC3)ncnc2cc1OCCCN1CCCCC1", "test": "cell-free assay", "setting": "0.5 µM", "endpoint": "remaining signal", "value": "104%"}
{"Compound": "Cc1cnc(NC2CCOCC2)nc1-n1cnc(C(=O)NC(CN)c2cc(F)cc(Cl)c2)c1 (stereo not drawn)", "test": "enzyme activity, inhibitor, radiometric", "setting": "1 µM", "endpoint": "remaining activity", "value": "85%"}
{"Compound": "CN1CCN(c2cnc3c(C4CCN(C(=O)c5ccc(OC(F)(F)F)cc5N)CC4)ncnc3c2)CC1", "test": "cell-free assay, competition with immobilised ligand", "setting": "1 µM", "endpoint": "remaining binding", "value": "87%"}
{"Compound": "Nc1ncnc2occ(-c3ccc(NC(=O)Nc4cc(C(F)(F)F)ccc4F)cc3)c12", "test": "cell-free assay, inhibitor", "setting": "20 µM", "endpoint": "remaining signal", "value": "77%"}
{"Compound": "O=C(N1CCS(=O)(=O)CC1)N1C[C@H](c2ccc(OC(F)(F)F)cc2)C[C@H](c2nc(C3CC3)no2)C1", "test": "cell-free assay, competition with immobilised ligand", "setting": "1 µM", "endpoint": "remaining binding", "value": "100%"}
{"Compound": "CCCS(=O)(=O)Nc1ccc(F)c(C(=O)c2c[nH]c3ncc(-c4ccc(Cl)cc4)cc23)c1F", "test": "enzyme activity, inhibitor", "setting": "1 µM", "endpoint": "inhibition", "value": "< 10%"}
{"Compound": "O=C(O)[C@@H]1[C@@H](Cn2nnc3ccccc3c2=O)CC[C@H]1C(=O)c1ccc(OCCC2CCOCC2)cc1", "test": "cell-free assay, competition with immobilised ligand", "setting": "1 µM", "endpoint": "remaining binding", "value": "100%"}
{"Compound": "CC(C)(C)c1nc2c(s1)c1nc(N)ncc1c1ccc(NS(=O)(=O)c3c(F)cccc3F)c(F)c12", "test": "enzyme activity, inhibitor, radiometric", "setting": "1 µM", "endpoint": "remaining activity", "value": "81%"}
